Data set [1] is described as follows: Cysteine reactivity at pH 7.4 after 15 mins by 1H NMR analysis. Type of data set: physicochemical. Conditions: pH 7.4, 0.25 h. In short, it runs like this:
(§1)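 Compound mixed with glutathione or L-cysteine at pH 7.4 and monitored by NMR for 2 h. The first spectrum was acquired 15 min after mixing. N-ethylmaleimide served as a reactive Michael acceptor reference.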

In data set [2] the test system is Plasmodium falciparum. Kind of data set: Antimalarial activity against blood stage of Plasmodium falciparum in presence of pantothenate by [3H]hypoxanthine incorporation assay. It is filed as functional, organism-based.
The test system of data set [3] is Plasmodium falciparum. As to the kind of experiment: Antimalarial activity against Plasmodium falciparum 3D7 infected in human erythrocytes after 96 hrs in presence of 1 uM pantothenate by SYBR green fluorescence-based method. It is filed as functional, organism-based. Conditions: 3D7, 96 h. Summed up:
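Blood-stage parasites cultured 96 h in medium with 1 μM pantothenate across a range of compound concentrations; IC50 is the concentration giving 50% inhibition of proliferation. Each experiment run in triplicate, 2–7 independent experiments; mean ± range/2 (n = 2) or SEM (n = 3–7).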

Data set [4] has as its system Plasmodium falciparum. Kind of data set: Ratio of IC50 for Plasmodium falciparum 3D7 infected in human erythrocytes in presence of 100 uM pantothenate to IC50 for Plasmodium falciparum 3D7 infected in human erythrocytes in presence of 1 uM pantothenate. Type of data set: functional. Summed up: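 Paired 96 h proliferation assays with parasites in medium containing 100 μM versus 1 μM pantothenate. Fold-increase = IC50 at 100 μM pantothenate divided by IC50 at 1 μM. Two independent experiments in triplicate; error is range/2.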

Data set [5] has as its target T1, Pantothenate kinase, putative (Plasmodium falciparum (isolate 3D7)) (UniProt Q8ILP4).
T1 sequence (whole entry): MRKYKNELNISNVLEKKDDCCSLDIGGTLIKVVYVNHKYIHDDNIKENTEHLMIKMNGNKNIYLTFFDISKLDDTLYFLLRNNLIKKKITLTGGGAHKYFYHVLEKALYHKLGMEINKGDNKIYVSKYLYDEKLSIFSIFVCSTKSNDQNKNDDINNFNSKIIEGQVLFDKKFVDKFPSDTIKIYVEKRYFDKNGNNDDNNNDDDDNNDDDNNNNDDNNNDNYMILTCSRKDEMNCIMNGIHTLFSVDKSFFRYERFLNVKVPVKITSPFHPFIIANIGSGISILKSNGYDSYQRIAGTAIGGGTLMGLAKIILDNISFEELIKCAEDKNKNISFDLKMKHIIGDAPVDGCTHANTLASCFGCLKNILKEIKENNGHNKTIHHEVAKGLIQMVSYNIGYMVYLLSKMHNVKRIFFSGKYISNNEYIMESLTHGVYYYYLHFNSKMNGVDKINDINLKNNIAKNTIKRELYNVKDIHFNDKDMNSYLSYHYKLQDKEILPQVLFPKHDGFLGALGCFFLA
As to the kind of experiment: Inhibition of pantothenate kinase in Plasmodium falciparum 3D7 trophozoites at 100 uM using [14C]pantothenate as substrate after 15 to 60 mins by TopCount scintillation counting method relative to control. Summed up: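 [14C]Pantothenate phosphorylation by PanK in P. falciparum lysate with compound at 100 μM. Pantothenate was 1.8 μM for R-compounds and 1 μM for S-compounds. Incubation period was pre-set within the linear range; percent inhibition versus DMSO-only controls. 3–8 experiments in duplicate, SEM.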

Data set [6] deals with T2, Pantothenate kinase, putative (Plasmodium falciparum (isolate 3D7), UniProt Q8ILP4).
T2 sequence (Q8ILP4 whole entry): T1 sequence (whole entry)
Kind of data set: Inhibition of pantothenate kinase in Plasmodium falciparum 3D7 trophozoites using [14C]pantothenate as substrate after 15 mins by TopCount scintillation counting method. Summed up: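 PanK activity in P. falciparum lysate with 1.8 μM [14C]pantothenate and increasing compound concentrations, 15 min incubation within the linear range. Percent inhibition from [14C]pantothenate phosphorylated versus no compound. 2–5 experiments in duplicate; mean ± range/2 or SEM.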

A short description of data set [7]: Cysteine reactivity at pH 7.4 after 2 hrs by 1H NMR analysis. It is filed as physicochemical. Conditions: pH 7.4, 2 h. Summed up:
as §1

A short description of data set [8]: Cytotoxicity against HEK293 cells assessed as inhibition of cell proliferation at 100 uM after 96 hrs by CellTiter-Glo assay relative to control. Conditions: human. It is filed as cell-based. In short, it runs like this:
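HEK-293 proliferation measured over 96 h with compound at 100 μM; percent inhibition reported.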
On the technique in general: Cellular ATP, detected with luciferase, serves as a proxy for viable cell number.

Data set [9] is described as follows: Cytotoxicity against human WI38 cells assessed as inhibition of cell proliferation at 100 uM after 48 hrs by CellTiter-Glo assay relative to control. It is filed as cell-based, WI-38. In short, it runs like this:
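WI-38 proliferation measured over 48 h with compound at 100 μM; percent inhibition reported.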

Data set [10] in a line: Selectivity index, ratio of cytotoxic concentration for HEK293 cells to IC50 for Plasmodium falciparum 3D7 infected in human erythrocytes in presence of 1 uM pantothenate. Conditions: read-out: Selectivity Index. It is filed as toxicity, cell-based.
Data set [11] can be described thus: Selectivity index, ratio of cytotoxic concentration for human WI38 cells to IC50 for Plasmodium falciparum 3D7 infected in human erythrocytes in presence of 1 uM pantothenate. It is filed as toxicity, cell-based. Conditions: read-out: Selectivity Index.

Consider `CCN1C(=O)C=CC1=O` [N-ETHYLMALEIMIDE], for which the Drug metabolism result in data set [1] is reported as “Metabolite_Detected”.
For the molecule `CC(C)(CO)[C@@H](O)C(=O)N/C=C/C(=O)O`, the IC50 was found to be 39 µM in data set [2], 36 µM in data set [3] and 14 µM in data set [6]. In data set [4], the “Ratio IC50” value is reported as greater than 2.8. The inhibition in data set [5] is 87%. Moreover, the Drug metabolism result in data set [7] is “Metabolite_Notdetected”. Moreover, the inhibition at 96 h, 100 µM in [8] is -17%. Moreover, in [9], the inhibition at 48 h, 100 µM is -23%. Besides, the selectivity ratio in data set [10] and in [11] was greater than 3 throughout.

A word on the IC50: it is the point on the concentration scale where inhibition reaches its midpoint. By inhibition is commonly meant the drop in the measured response relative to a control, in per cent.

The values above are taken from ChEMBL document CHEMBL4138249, “Structure-activity analysis of CJ-15,801 analogues that interact with Plasmodium falciparum pantothenate kinase and inhibit parasite proliferation” (Eur J Med Chem, 2018).
